Measured values as given in ChEMBL document CHEMBL1140372, “Synthesis, structure-activity relationships, and biological properties of 1-heteroaryl-4-[omega-(1H-indol-3-yl)alkyl]piperazines, novel potential antipsychotics combining potent dopamine D2 receptor antagonism with potent serotonin reuptake inhibition” (J Med Chem, 2005).

What was measured:
D(2) dopamine receptor [1] = molecular target: T1, D(2) dopamine receptor (Homo sapiens, UniProt P14416); test: In vitro inhibitory constant against [3H]spiperone binding to human dopamine D2 receptor expressed in CHO cells; type: cell-based
[2] = molecular target: Sodium-dependent serotonin transporter (Rattus norvegicus, UniProt P31652); test: In vitro inhibitory constant against [3H]paroxetine binding to rat frontal cortex membrane serotonin reuptake site; type: tissue-based
Outline: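 Rat frontal cortex membranes; serotonin reuptake sites labelled with [3H]paroxetine in competition binding. Ki (nM) calculated from at least three independent experiments.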

[3] = molecular target: Sodium-dependent serotonin transporter (Mus musculus) (UniProt Q60857); test: Effective dose against potentiation of 5-HTP induced serotonin syndrome in mice upon oral administration (Serotonin reuptake inhibitory activity); type: functional, organism-based
D(2) dopamine receptor [4] = molecular target: T1, D(2) dopamine receptor; test: In vitro inhibitory constant against [3H]spiperone binding to human dopamine D2 receptor expressed in CHO cells; NA= not active; type: cell-based
Outline: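 Membrane preparation from CHO cells transfected with human D2L receptor; competition binding against [3H]spiperone.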

Sodium-dependent serotonin transporter (Mus musculus), sequence (Q60857 whole entry): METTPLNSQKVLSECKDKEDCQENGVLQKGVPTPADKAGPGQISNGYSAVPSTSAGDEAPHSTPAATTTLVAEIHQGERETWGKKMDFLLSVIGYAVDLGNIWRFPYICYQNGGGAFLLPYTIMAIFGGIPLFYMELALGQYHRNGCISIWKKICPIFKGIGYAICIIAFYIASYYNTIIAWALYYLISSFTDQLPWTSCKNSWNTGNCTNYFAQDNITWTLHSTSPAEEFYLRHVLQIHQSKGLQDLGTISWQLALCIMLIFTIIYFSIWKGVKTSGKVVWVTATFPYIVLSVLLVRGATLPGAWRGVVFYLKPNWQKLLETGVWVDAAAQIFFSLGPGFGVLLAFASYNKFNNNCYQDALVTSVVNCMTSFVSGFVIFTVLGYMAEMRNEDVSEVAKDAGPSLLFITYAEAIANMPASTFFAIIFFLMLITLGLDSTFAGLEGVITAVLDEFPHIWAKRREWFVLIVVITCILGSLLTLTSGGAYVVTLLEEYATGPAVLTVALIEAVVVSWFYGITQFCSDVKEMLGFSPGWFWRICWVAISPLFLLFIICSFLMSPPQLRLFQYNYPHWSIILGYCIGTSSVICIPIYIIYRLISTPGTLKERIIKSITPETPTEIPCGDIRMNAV
Sodium-dependent serotonin transporter, sequence (P31652 whole entry): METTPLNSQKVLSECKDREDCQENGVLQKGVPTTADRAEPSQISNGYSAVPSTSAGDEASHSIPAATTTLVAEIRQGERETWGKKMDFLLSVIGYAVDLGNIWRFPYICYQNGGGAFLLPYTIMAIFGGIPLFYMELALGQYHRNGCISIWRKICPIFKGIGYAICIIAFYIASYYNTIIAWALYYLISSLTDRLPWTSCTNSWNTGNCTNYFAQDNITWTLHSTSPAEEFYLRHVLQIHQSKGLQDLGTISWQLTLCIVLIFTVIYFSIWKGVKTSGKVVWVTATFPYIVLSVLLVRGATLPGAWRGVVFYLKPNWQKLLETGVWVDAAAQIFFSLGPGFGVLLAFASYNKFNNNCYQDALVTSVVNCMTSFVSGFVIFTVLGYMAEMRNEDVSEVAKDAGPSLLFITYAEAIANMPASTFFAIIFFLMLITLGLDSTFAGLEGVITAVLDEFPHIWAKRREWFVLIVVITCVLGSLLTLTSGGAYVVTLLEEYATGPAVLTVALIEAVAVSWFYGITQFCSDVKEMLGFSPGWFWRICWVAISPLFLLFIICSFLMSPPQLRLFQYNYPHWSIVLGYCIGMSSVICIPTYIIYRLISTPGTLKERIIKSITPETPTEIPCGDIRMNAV
T1 sequence (P14416 whole entry): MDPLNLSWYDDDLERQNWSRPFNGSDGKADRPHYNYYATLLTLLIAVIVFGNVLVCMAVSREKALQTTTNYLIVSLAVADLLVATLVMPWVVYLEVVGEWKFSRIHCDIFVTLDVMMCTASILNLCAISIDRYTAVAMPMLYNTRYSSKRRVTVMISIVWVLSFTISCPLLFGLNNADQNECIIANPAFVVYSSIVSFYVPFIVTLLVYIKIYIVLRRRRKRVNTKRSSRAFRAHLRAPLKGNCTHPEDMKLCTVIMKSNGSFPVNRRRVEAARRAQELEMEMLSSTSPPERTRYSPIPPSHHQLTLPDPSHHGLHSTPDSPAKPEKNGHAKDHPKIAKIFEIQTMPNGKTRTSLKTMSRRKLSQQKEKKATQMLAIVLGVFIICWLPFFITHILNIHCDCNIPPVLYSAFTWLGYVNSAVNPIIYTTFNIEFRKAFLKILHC

SMILES | Ki (D(2) dopamine receptor [1]) [nM] | Ki [2] [nM] | ED50 [3] [mg/kg] | Ki (D(2) dopamine receptor [4])
c1cc2c(c(N3CCN(CCCCc4c[nH]c5ccccc45)CC3)c1)OCCO2 | 5.1 | 60 | > 30 | 
c1cc2c(c(N3CCN(CCCc4c[nH]c5ccccc45)CC3)c1)CCCO2 | 20.3 |  | 100 | 
O=C1COc2c(cccc2N2CCN(CCCc3c[nH]c4ccccc34)CC2)N1 | 4.3 | 0.6 | 30 | 
c1ccc2c(CCC3CCNCC3)c[nH]c2c1 [INDALPINE] |  |  |  | Not Active
C[C@@H]1Oc2c(cccc2N2CCN(CCCc3c[nH]c4ccccc34)CC2)NC1=O | 1 | 1 | > 10 | 
c1cc2c(c(N3CCN(CCc4c[nH]c5ccccc45)CC3)c1)OCCO2 | 45 | 12 |  | 
COc1ccc2[nH]cc(CCCN3CCN(c4cccc5c4OCCO5)CC3)c2c1 | 15 |  |  | 
CC1(C)Oc2c(cccc2N2CCN(CCCc3c[nH]c4ccccc34)CC2)NC1=O | 7.4 | 2.8 | 7.3 | 
C[C@H]1Oc2c(cccc2N2CCN(CCCc3c[nH]c4c(F)cccc34)CC2)NC1=O | 5.3 | 2.4 | 30 | 
Clc1cccc2c(CCCN3CCN(c4cccc5c4OCCO5)CC3)c[nH]c12 | 15.5 |  |  | 
Fc1cccc2c(CCCN3CCN(c4cccc5c4OCCO5)CC3)c[nH]c12 | 10.6 |  | 28.4 | 
c1cc2c(c(N3CCN(CCCc4c[nH]c5ccccc45)CC3)c1)CCCN2 | 11.3 | 1.1 | 15 | 
CC1Oc2c(cccc2N2CCN(CCCc3c[nH]c4ccccc34)CC2)NC1=O (stereo unspecified) | 4.5 | 0.4 | 3 | 
Clc1ccc2[nH]cc(CCCN3CCN(c4cccc5c4OCCO5)CC3)c2c1 | 31.6 | 0.5 |  | 
c1cc2c(c(N3CCN(CCCc4c[nH]c5ccccc45)CC3)c1)OCCO2 | 21 |  | 22 | 
Clc1cccc2[nH]cc(CCCN3CCN(c4cccc5c4OCCO5)CC3)c12 | 24 |  |  | 

SMILES | Ki (D(2) dopamine receptor [1]) [nM] | Ki [2] [nM] | ED50 [3] [mg/kg] | Ki (D(2) dopamine receptor [4])
Fc1cccc2[nH]cc(CCCN3CCN(c4cccc5c4OCCO5)CC3)c12 | 8.1 |  | 32 | 
Fc1ccc2[nH]cc(CCCN3CCN(c4cccc5c4OCCO5)CC3)c2c1 | 19 |  | 2 | 
Fc1ccc2c(CCCN3CCN(c4cccc5c4OCCO5)CC3)c[nH]c2c1 |  |  | 30 | 
CC1Oc2c(N3CCN(CCCc4c[nH]c5ccccc45)CC3)cccc2N(C)C1=O (stereo unspecified) | 35.7 | 1.4 | 5.6 | 
CC1CNc2cccc(N3CCN(CCCc4c[nH]c5ccccc45)CC3)c2C1 (stereo unspecified) | 15 | 2.7 | > 100 | 
C[C@@H]1Oc2c(cccc2N2CCN(CCCc3c[nH]c4ccc(F)cc34)CC2)NC1=O | 4.7 | 0.7 | 0.7 | 
O=C1CCc2c(cccc2N2CCN(CCCc3c[nH]c4ccccc34)CC2)N1 | 11.4 | 1.5 | 9 | 
Cc1ccc2[nH]cc(CCCN3CCN(c4cccc5c4OCCO5)CC3)c2c1 |  | 0.4 |  | 
c1cc2c(c(N3CCN(CCCc4c[nH]c5ccccc45)CC3)c1)OCCN2 | 17.9 | 1.5 | 100 | 
Clc1ccc2c(CCCN3CCN(c4cccc5c4OCCO5)CC3)c[nH]c2c1 | 2.1 |  | 86 | 
C[C@H]1Oc2c(cccc2N2CCN(CCCc3c[nH]c4ccc(F)cc34)CC2)NC1=O | 6.9 | 0.2 | 0.15 | 
C[C@@H]1Oc2c(cccc2N2CCN(CCCc3c[nH]c4c(F)cccc34)CC2)NC1=O | 1 | 3 | 10 | 
Cc1cccc2c(CCCN3CCN(c4cccc5c4OCCO5)CC3)c[nH]c12 | 15.9 |  |  | 
c1cc2c(c(N3CCN(CCCCCc4c[nH]c5ccccc45)CC3)c1)OCCO2 | 9.1 |  |  | 
C[C@H]1Oc2c(cccc2N2CCN(CCCc3c[nH]c4ccccc34)CC2)NC1=O | 8.7 | 0.5 | 3 | 
CN1CCCc2c1cccc2N1CCN(CCCc2c[nH]c3ccccc23)CC1 | 90 | 7.4 |  | 
